Bioassay records from PubChem.
E-sel inducer: induces E-selectin expression in human endothelial cells | AID 686992 | activation, % at 7.58 µM | actives 0.37% (n = 260,000) | HUVEC E-selectin immunofluorescence imaging; normalized: neutral wells 0, TNF-alpha wells 100;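 active = mean E-selectin-positive cell signal at least 10% of the positive control, reached in at least 60% of replicates, without over 20% cell loss; inconclusive = no rule given, readout overlaps actives, possibly toxicity-flagged; inactive = the rest, including those meeting only one limit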
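Test system – human umbilical vein endothelial cells (HUVEC), E-selectin induction · Input – 3,000 HUVEC seeded per well · Buffer or medium – EGM-2, gelatin · Compound dosing – single-point compound dose · Detection – immunofluorescence imaging · Measure – percent E-selectin-positive cells · Controls – TNF-alpha high, DMSO low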
DENV2 CPE: protects cells from dengue virus 2 cytopathic effect; DENV2-infected cells, cytopathic effect rescue, plate reader; CPE inhibition, % at 9.99 µM; actives 1.7% (n = 350,000); in the data active = CPE inhibition above about 20%, passing the limit was not always enough; inconclusive = no clear call, values can overlap the other calls; tested in BHK-21 cells;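 also: 0% = median of neutral control wells and 100% = median of positive control wells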
SIRT5 block: inhibitors of human sirtuin-5 desuccinylase; Q9NXA8; Purified SirT5, succinyl-peptide AMC, trypsin-coupled fluorescence; inhibition, % at 15 µM; actives 1.1% (n = 330,000); AID 652115; in the data active = inhibition above about 15%; inconclusive = no clear call, values can overlap the other calls
Target sequence (Q9NXA8 whole entry, looked up): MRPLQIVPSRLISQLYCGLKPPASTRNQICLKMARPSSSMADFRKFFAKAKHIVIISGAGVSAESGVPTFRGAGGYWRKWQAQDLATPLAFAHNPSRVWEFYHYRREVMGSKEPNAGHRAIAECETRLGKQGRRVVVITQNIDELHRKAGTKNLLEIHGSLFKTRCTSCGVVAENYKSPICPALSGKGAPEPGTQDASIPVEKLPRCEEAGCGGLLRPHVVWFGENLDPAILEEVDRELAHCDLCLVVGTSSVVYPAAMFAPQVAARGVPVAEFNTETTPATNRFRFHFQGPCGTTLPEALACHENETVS
Active calls of the source: *; ? = inconclusive; nt = not tested or not shown; ! = not confirmed by another sample. A selection: hits, their analogues and other compounds. The true share with any hit is near 2.9%.

SMILES	E-sel inducer	DENV2 CPE	SIRT5 block
C[C@@H]1CN([C@@H](C)CO)S(=O)(=O)c2ccc(C3=CCCCC3)cc2O[C@@H]1CN(C)S(C)(=O)=O	0	-1	-4
O=C(C1=C[C@@H](C2CC2)C[C@@H](OCc2ccc(CO)cc2)O1)N1CCOCC1	0	33*!	-1
Cc1c(C(=O)Nc2ccc(C(=O)Nc3ccccc3)cc2)cccc1[N+](=O)[O-]	0	26*	-3
COc1ccc(NC(=O)N(C)C[C@@H]2Oc3ccc(NS(=O)(=O)c4ccc(OC)cc4)cc3C(=O)N([C@H](C)CO)C[C@@H]2C)cc1	-1	-6	-2
CCOC(=O)N1C=CC=C[C@@H]2[C@@H](N3C(=O)c4ccccc4C3=O)C(=O)N21	-1	63*	-6
N/C(=N\OC(=O)COc1ccc(Cl)cc1)c1ccc(Cl)cc1	nt	-6	-1
CCOc1cccc(C(=O)NC2CCCCC2)c1	nt	-5	22*
O=S1(=O)CC(N2CCN(CCO)CC2)CN1Cc1cn(Cc2ccccc2C(F)(F)F)nn1 (configuration not stated)	0	10	-1
C[C@H](CO)N1C[C@H](C)[C@@H](CN(C)Cc2cncnc2)Oc2ncc(C#CC(C)(C)O)cc2C1=O	1	-5	-1
COc1ccc(C[C@H]2CN3C(=NC[C@@H]3Cc3ccc(O)cc3)N2C[C@H](C)NC(=O)CCC2CCCCC2)cc1	0	3	31*
CC(C)CC#Cc1ccc2c(c1)O[C@H](CN(C)C(=O)NC1CCCC1)[C@H](C)CN([C@@H](C)CO)S2(=O)=O	0	3	4
COc1ccc(NC(=O)N2CC[C@@H]3[C@@H](CO)N(C)c4ccc(Br)cc4[C@@H]32)cc1	0	54*	2
COc1ccc(S(=O)(=O)N2C[C@@H](O)COC[C@@H]3O[C@@H](CC(=O)NCc4ccc(Cl)c(Cl)c4)CC[C@H]32)cc1	0	0	15*
O=C(NCCc1ccccc1)c1ccc(CS(=O)(=O)c2ccc(Cl)cc2)o1	4	0	-9
C[C@@H]1CN([C@@H](C)CO)C(=O)c2cc(NS(=O)(=O)c3cn(C)cn3)ccc2O[C@@H]1CN(C)CC1CCCCC1	0	4	2
COc1ccc(CCN(C)C(=O)CSc2nnc(C3CC3)n2N)cc1OC	nt	-2	-5
CN(C)C(=O)c1ccc(NS(=O)(=O)c2ccc3c(c2)OCCO3)cc1	-1	-1	-11
COc1cc(/C=N/NC(=O)CNS(=O)(=O)c2ccc(C)cc2)cc(OC)c1OC	0	-1	nt
CCOC(=O)N1CCN(CCC(=O)Nc2ccc(Br)c(C)c2)CC1	0	1	-4
C/C(=N\NC(=O)c1ccccc1)C1C2C=CC(C2)C1(C)C (configuration not stated)	2	-1	9
COc1ccccc1N1CCN(Cc2cnc3ccc(Cl)cn23)CC1	0	32*	-2
O=C(CSc1nnc(-c2cccnc2)s1)Nc1ccccc1	nt	2	2
CCCOc1ccc(C2=CSC3=NCCN23)cc1	6	3	-3
C[C@H]1CCCCO[C@H](CN(C)S(=O)(=O)c2ccccc2)[C@@H](C)CN([C@@H](C)CO)C(=O)c2cc(NC(=O)Nc3ccc4c(c3)OCO4)ccc2O1	0	61*	-4
COc1ccc(-c2cc(NC(C)=O)c3ncc(-c4ccc(OC)c(OC)c4)n3c2)cc1OC	0	-3	nt
SMILES	E-sel inducer	DENV2 CPE	SIRT5 block
C#CCNC(=O)C1=C[C@H](c2ccc3c(c2)OCO3)C[C@H](OCCCCO)O1	0	26*	nt
COc1ccccc1NC(=O)N[C@H]1CC[C@@H](CCNS(=O)(=O)c2ccc(F)cc2)O[C@@H]1CO	-3	-2	19*
Nc1c(/C=C2\C=Nc3ccccc32)c(=O)nc2sc(CC(=O)N3CCOCC3)nn12	nt	-2	3
COC(=O)CCC(=O)OC1(C)C(=O)C=C2C=C(C3CC3)N(CCCCO)C=C2C1=O (configuration not stated)	0	-9	-1
COc1ccccc1C#Cc1ccc([C@@H]2[C@H](C#N)N(C(=O)C3CCC3)[C@H]2CO)cc1	0	-9	-1
CCN(Cc1ccccc1)S(=O)(=O)CCNC(=O)c1ccccc1	1	-8	-2
COc1ccc(/C=N/NC(=O)c2cc[n+]([O-])cc2)cc1	42*	-2	2
C[C@@H]1CN([C@H](C)CO)C(=O)c2cc(NS(=O)(=O)c3cccs3)ccc2O[C@@H](C)CCCCO[C@@H]1CN(C)S(=O)(=O)c1cn(C)cn1	0	-6	-3
COc1ccccc1NC(=O)Nc1ccc(NC(=O)c2ccccc2O)cc1	nt	-1	-1
O=C(Nc1ccccc1)[C@@H]1[C@@H](CO)[C@@H]2Cn3c(cccc3=O)[C@@H]2N1CC1CC1	0	-1	16*
CCCNC(=O)N1CC2(C1)CN(Cc1cccc(OC)c1)[C@H](CO)c1[nH]c3cc(OC)ccc3c12	-1	-7	2
O=C(c1cnccn1)N1CC(=O)N2[C@H](C1)[C@@H](c1ccc(/C=C/c3ccccc3)cc1)[C@@H]2CO	0	-1	-3
CC(=O)c1cccc(NC(=O)CSc2nc(N3CCCCC3)nc(N3CCCCC3)n2)c1	nt	-1	4
Cc1ccc(C)c(S(=O)(=O)Nc2ccc(C(=O)NCCCN3CCCC3=O)cc2)c1	-3	-8	-3
COc1cccc(NC(=O)N(C)C[C@@H]2OCc3cnnn3CCCC(=O)N([C@@H](C)CO)C[C@H]2C)c1	0	-6	5
CN1CCN(CC(O)COC(c2ccc(Cl)cc2)c2ccc(Cl)cc2)CC1 (configuration not stated)	0	1	-6
C[C@@H]1CCCCO[C@@H](CN(C)C(=O)NC2CCCCC2)[C@@H](C)CN([C@H](C)CO)C(=O)c2cc(NS(=O)(=O)c3ccc(F)cc3)ccc2O1	nt	0	5
N#Cc1ccccc1OCC(=O)OCC(=O)N1CCCC1	2	3	0
Cc1noc(C)c1S(=O)(=O)Nc1ccc2c(c1)C(=O)N([C@H](C)CO)C[C@@H](C)[C@@H](CN(C)Cc1ccc3c(c1)OCO3)O2	44*	-7	3
COc1ccc(C2CC(c3ccccc3)=NN2S(=O)(=O)c2ccccc2)c(OC)c1 (configuration not stated)	0	22*	-4
CCOc1cc(/C=C2\SC(N)=NC2=O)ccc1O	0	1	-1
CC(C)n1c(O)c(/C=C2\C=NN=C2c2ccccc2)sc1=S	0	11	nt
CC(NC(=O)c1ccccc1OC(F)F)c1ccc(-n2ccnc2)cc1 (configuration not stated)	0	-9	0
C[C@H]1CCCCO[C@H](CN(C)C(=O)NC2CCCCC2)[C@@H](C)CN([C@@H](C)CO)C(=O)c2cc(NC(=O)Nc3ccccc3)ccc2O1	0	27*	6
O=C(Nc1ccccc1)c1cccc(Cn2cc(C(F)(F)F)ccc2=O)c1	1	-6	24*
C[C@@H]1CCCCO[C@@H](CN(C)C(=O)Nc2cccc3ccccc23)[C@H](C)CN([C@H](C)CO)C(=O)c2cc(NC(=O)CCC(F)(F)F)ccc2O1	0	99*	nt
CCCCN1C[C@H](Cc2ccccc2)[C@@H](CC(=O)NCc2ccc(OC)cc2)C1=O	nt	48*	nt
COc1ccc(C(Nc2ccc(S(=O)(=O)N3CCOCC3)cc2)C(=O)NCCC(C)C)cc1OC (configuration not stated)	nt	?	0
CCN(C(=O)COC(=O)CNS(=O)(=O)c1ccc(C)cc1)C1CCS(=O)(=O)C1 (configuration not stated)	-2	-1	4
